Test results: ChEMBL document CHEMBL1275389, “In vivo characterization of a dual adenosine A2A/A1 receptor antagonist in animal models of Parkinson's disease” (J Med Chem, 2010)
Active and inactive are the calls of the source. No cut-off for these calls is given here.

Experiments:
[1] = Half life in Sprague-Dawley rat at 10 mg/kg, po; type: ADME, organism-based; set-up: dose 10 mg/kg, route oral; details: in vivo
Procedure, shortened: (§1)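 Fasted male Sprague-Dawley rats received one oral dose of 10 mg/kg as a solution in 0.5% methylcellulose. For bioavailability, a separate iv dose of 2 mg/kg was given in 10% solutol. Discrete blood samples were taken by orbital sinus puncture from 3–4 rats per time point. Plasma was acetonitrile-precipitated and measured by LC-MS/MS (LOQ 0.7-2 ng/mL). Parameters came from noncompartmental analysis.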

[2] = system: Mus musculus; assay: Reversal of reserpine-induced akinesia in CF1 mouse at 30 mg/kg, po administered 18 hrs after reserpine challenge measured for 30 mins after 60 mins
[3] = system: Mus musculus; assay: Reversal of haloperidol-induced catalepsy in po dosed BALB/c mouse administered 30 mins after haloperidol challenge measured for 60 seconds after 1 hr; type: functional
Procedure, shortened: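 Fasted male BALB/c mice (18-23 g) received haloperidol 1 mg/kg sc (in 0.3% tartaric acid/0.9% saline). Test compound was given orally in 0.5% methylcellulose (0.01-10 mg/kg) 30 min later. L-DOPA 300 mg/kg plus carbidopa 75 mg/kg served as positive control. Groups were randomized and testing was blind. At 1 h, forepaws were placed on a bar 3.5 cm high and time on the bar was recorded (max 60 s). n = 9-11; Dunnett's test.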

[4] = system: Mus musculus; assay: Reversal of reserpine-induced akinesia in CF1 mouse at 10 mg/kg, po administered 18 hrs before reserpine challenge measured for 30 mins after 60 mins; type: functional, organism-based; set-up: dose 10 mg/kg; details: in the assay text read “18 hrs after reserpine challenge” for “18 hrs before reserpine challenge”
Procedure, shortened: (§2)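 Mice were pretreated with reserpine (0.6 mg/kg sc) 18 h before testing. They were dosed orally with test compound (0.10, 1.0, 10.0, 30.0 mg/kg) or vehicle. Locomotion was recorded 60 min after dosing as total distance traveled (cm) over a 30 min period. Mean ± SEM, n = 10-12 per group; Hochberg test versus reserpine + vehicle.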

[5] = biological target: Adenosine receptor A2a (Homo sapiens, UniProt P29274); assay: Antagonist activity at adenosine A2A receptor; type: functional
[6] = system: Callithrix jacchus; assay: Inhibition of MPTP-induced motor disabilities in Callithrix jacchus at 10 mg/kg, po measured every 5 mins for 6 hrs; type: functional, organism-based; set-up: dose 10 mg/kg
Procedure, shortened: (§3)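 MPTP-treated marmosets were dosed orally with vehicle, L-DOPA (12 mg/kg) or test compound (0.1/0.3, 1.0, 10, 50 mg/kg). Parkinsonian motor disability was scored out to 6 h. Eight animals per group. Analysis used a Friedman nonparametric repeated-measures ANOVA with Dunn's test.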

[7] = Cmax in Sprague-Dawley rat brain at 10 mg/kg, po; type: ADME, organism-based; set-up: dose 10 mg/kg, route oral
Procedure, shortened: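 Tissue distribution study: fasted male Sprague-Dawley rats were given 10 mg/kg orally in 0.5% methylcellulose. Four rats per time point were euthanized to collect brain. Brains were weighed, homogenized in methanol, and the extract evaporated and reconstituted in mobile phase for LC-MS/MS.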

[8] = Cmax in BALB/c mouse plasma at 10 mg/kg, po; type: ADME, organism-based; set-up: dose 10 mg/kg, route oral
Procedure, shortened: (§4)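 Fasted male BALB/c mice received one oral dose of 10 mg/kg as a solution in 0.5% methylcellulose. For bioavailability, a separate iv dose of 2 mg/kg was given in 10% solutol. Discrete blood samples were taken by cardiac puncture from 3–4 animals per time point. Plasma was acetonitrile-precipitated and measured by LC-MS/MS (LOQ 0.7-2 ng/mL). Parameters came from noncompartmental analysis.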

[9] = Half life in BALB/c mouse at 10 mg/kg, po; type: ADME, organism-based; set-up: dose 10 mg/kg, route oral; details: in vivo; procedure, shortened: as §4
[10] = Cmax in Sprague-Dawley rat plasma at 10 mg/kg, po; type: ADME, organism-based; set-up: dose 10 mg/kg, route oral; procedure, shortened: as §1
[11] = system: Mus musculus; assay: Reversal of haloperidol-induced catalepsy in BALB/c mouse at 3 mg/kg, po administered 30 mins after haloperidol challenge measured for 60 seconds after 4 hrs; type: functional, organism-based; set-up: dose 3 mg/kg
Procedure, shortened: (§5)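 Fasted male BALB/c mice received haloperidol (1 mg/kg sc) and were then dosed orally with test compound (0, 1, 3 mg/kg in 0.5% methylcellulose), reference A2A antagonist (5 mg/kg) or vehicle. Bar catalepsy (max 60 s) was measured repeatedly at 15 min, 1 h, 2 h and 4 h after dosing. Mean ± SEM, n = 12; Dunnett's test.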

[12] = system: Callithrix jacchus; assay: Inhibition of MPTP-induced motor disabilities in Callithrix jacchus at 1 mg/kg, po measured every 5 mins […]; type: functional, organism-based; set-up: dose 1 mg/kg; procedure, shortened: as §3
[13] = Ratio of drug level in brain to plasma in Sprague-Dawley rat at 10 mg/kg, po; type: ADME, organism-based; set-up: dose 10 mg/kg, route oral
Procedure, shortened: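 Fasted male Sprague-Dawley rats were given 10 mg/kg orally as a solution in 0.5% methylcellulose. At each time point four rats were euthanized for blood, plasma and brain. Brain was homogenized in methanol, and the extract was dried and reconstituted in mobile phase. Plasma was precipitated with acetonitrile. Both were quantified by LC-MS/MS.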

[14] = system: Rattus norvegicus; assay: Reversal of haloperidol-induced catalepsy in Sprague-Dawley rat at 1 mg/kg, po administered 30 mins after haloperidol challenge measured for 180 seconds after 4 hrs; type: functional, organism-based; set-up: dose 1 mg/kg
Procedure, shortened: (§6)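 Haloperidol-treated rats (1 mg/kg sc) were dosed orally with test compound (0, 1, 10 mg/kg) or L-DOPA 200 mg/kg plus benserazide 50 mg/kg. Time to descend from the bar (max 180 s) was measured at 15 min, 1 h, 2 h and 4 h after dosing. n = 10 rats; Dunnett's test versus haloperidol + vehicle.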

[15] = Oral bioavailability in cynomolgus monkey at 10 mg/kg; type: ADME, organism-based, Macaca fascicularis; details: in vivo
Procedure, shortened: (§7)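 Fasted male and female cynomolgus monkeys received one oral dose of 10 mg/kg as a solution in 0.5% methylcellulose. For bioavailability, a separate iv dose of 1 mg/kg was given in 10% solutol. Serial blood was drawn by venipuncture. Plasma was acetonitrile-precipitated and measured by LC-MS/MS (LOQ 0.7-2 ng/mL). Noncompartmental analysis was applied to individual plasma concentrations.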

[16] = Cmax in cynomolgus monkey plasma at 10 mg/kg, po; type: ADME, organism-based, Macaca fascicularis; set-up: dose 10 mg/kg, route oral; procedure, shortened: as §7
[17] = Half life in cynomolgus monkey at 10 mg/kg, po; type: ADME, organism-based, Macaca fascicularis; set-up: dose 10 mg/kg, route oral; details: in vivo; procedure, shortened: as §7
[18] = system: Callithrix jacchus; assay: Inhibition of MPTP-induced motor disabilities in Callithrix jacchus at 50 mg/kg, po measured every 5 mins for 6 hrs; type: functional, organism-based; set-up: dose 50 mg/kg; procedure, shortened: as §3
[19] = Oral bioavailability in BALB/c mouse at 10 mg/kg; type: ADME, organism-based; details: in vivo; procedure, shortened: as §4
[20] = biological target: T1, Adenosine receptor A1 (Homo sapiens, UniProt P30542); assay: Antagonist activity at adenosine A1 receptor; type: functional
T1 sequence (P30542 whole entry): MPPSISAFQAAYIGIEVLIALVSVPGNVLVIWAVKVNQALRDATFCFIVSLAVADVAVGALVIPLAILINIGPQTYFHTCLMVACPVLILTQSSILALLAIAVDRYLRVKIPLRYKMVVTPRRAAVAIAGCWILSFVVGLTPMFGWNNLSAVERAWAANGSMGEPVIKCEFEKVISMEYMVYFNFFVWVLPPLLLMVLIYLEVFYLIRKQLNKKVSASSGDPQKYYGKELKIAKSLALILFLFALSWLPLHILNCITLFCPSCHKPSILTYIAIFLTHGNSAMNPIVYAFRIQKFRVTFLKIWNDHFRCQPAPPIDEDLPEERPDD

[21] = system: Rattus norvegicus; assay: Inhibition of 6-hydroxydopamine-induced rotational behavior in Sprague-Dawley rat at 0.1 to 10 mg/kg, po measured for 120 mins; type: functional; details: 2 h, dose mg/kg 0.1-10, read-out: MED
Procedure, shortened: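 Rats received 6-OHDA (12 μg) unilaterally into the medial forebrain bundle. Six weeks later they were dosed orally with test compound alone (0.1, 1.0, 3.0, 10 mg/kg). Rotation was tracked by an optical sensor tethered to an automated system, with one count per 360° turn. Readout was mean ± SEM total contralateral rotations over 2 h, n = 16 per group.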

[22] = system: Mus musculus; assay: Reversal of haloperidol-induced catalepsy in BALB/c mouse at 1 mg/kg, po administered 30 mins after haloperidol challenge measured for 60 seconds after 4 hrs; type: functional, organism-based; set-up: dose 1 mg/kg; procedure, shortened: as §5
[23] = system: Mus musculus; assay: Reversal of reserpine-induced akinesia in po dosed CF1 mouse administered 18 hrs after reserpine challenge measured for 30 mins after 60 mins; details: read-out: MED
[24] = system: Rattus norvegicus; assay: Reversal of haloperidol-induced catalepsy in po dosed Sprague-Dawley rat administered 30 mins after haloperidol challenge measured for 180 seconds after 1 hr; type: functional
Procedure, shortened: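 Sprague-Dawley rats received haloperidol (1 mg/kg sc). Oral test compound (0.01-30.0 mg/kg), L-DOPA/carbidopa (200:50 mg/kg) or vehicle followed, as in the mouse protocol. Time to descend from the bar was recorded (max 180 s). Mean ± SEM, n = 10-16 rats per group.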

[25] = system: Mus musculus; assay: Reversal of reserpine-induced akinesia in CF1 mouse at 1 mg/kg, po administered 18 hrs before reserpine challenge measured for 30 mins after 60 mins; type: functional, organism-based; set-up: dose 1 mg/kg; details: in the assay text read “18 hrs after reserpine challenge” for “18 hrs before reserpine challenge”; procedure, shortened: as §2
[26] = system: Rattus norvegicus; assay: Potentiation of L-dopa-induced rotational behavior in unilaterally 6-hydroxydopamine-lesioned po dosed Sprague-Dawley rat pretreated 30 mins before L-dopa challenge measured for 120 mins in presence of carbidopa; type: functional, organism-based
Procedure, shortened: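 6-OHDA (12 μg) was microinjected unilaterally into the medial forebrain bundle. Six weeks later rats got L-DOPA (10 mg/kg po, with carbidopa 2.5 mg/kg sc) alone or together with oral test compound (0.1, 1.0, 3.0, 10 mg/kg). Contralateral 360° turns were counted by an optical sensor during the 2 h before and after L-DOPA. Mean ± SEM, n = 16 rats; Tukey's test versus L-DOPA + vehicle.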

[27] = Oral bioavailability in Sprague-Dawley rat at 10 mg/kg; type: ADME, organism-based; details: in vivo; procedure, shortened: as §1
[28] = system: Rattus norvegicus; assay: Reversal of haloperidol-induced catalepsy in Sprague-Dawley rat at 10 mg/kg, po administered 30 mins after haloperidol challenge measured for 180 seconds after 4 hrs; type: functional, organism-based; set-up: dose 10 mg/kg; procedure, shortened: as §6
[29] = system: Callithrix jacchus; assay: Inhibition of MPTP-induced motor disabilities in Callithrix jacchus at 12 mg/kg, po measured every 5 mins […]; type: functional, organism-based; set-up: dose 12 mg/kg; procedure, shortened: as §3
[30] = system: Callithrix jacchus; assay: Toxicity in Callithrix jacchus assessed as induction of dyskinesia at 12 mg/kg, po measured for 10 mins every 30 mins […]; type: organism-based; set-up: dose 12 mg/kg, route oral; details: marmoset, in vivo
Procedure, shortened: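 MPTP-treated marmosets received vehicle, L-DOPA (12 mg/kg po) or oral test compound (0.1, 1.0, 10, 50 mg/kg). Dyskinesias (involuntary movements) were scored out to 4 h. Eight animals per group. Analysis used a Friedman test followed by Dunn's comparison.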

Chain of Adenosine receptor A2a (P29274 whole entry): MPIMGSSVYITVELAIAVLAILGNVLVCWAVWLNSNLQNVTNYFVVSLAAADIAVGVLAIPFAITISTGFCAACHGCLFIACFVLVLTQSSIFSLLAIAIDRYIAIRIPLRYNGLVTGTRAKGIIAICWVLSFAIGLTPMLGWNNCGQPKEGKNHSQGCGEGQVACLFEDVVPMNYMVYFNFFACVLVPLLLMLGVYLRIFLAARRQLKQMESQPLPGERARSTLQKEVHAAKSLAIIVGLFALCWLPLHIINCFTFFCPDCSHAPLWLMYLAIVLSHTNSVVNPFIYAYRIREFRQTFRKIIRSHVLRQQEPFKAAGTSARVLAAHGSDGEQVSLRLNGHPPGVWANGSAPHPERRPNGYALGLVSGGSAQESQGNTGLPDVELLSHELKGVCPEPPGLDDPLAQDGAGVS

## Cl.Cl.Nc1nc(-c2ccccc2)c2c(n1)-c1cc(CN3CCCC3)ccc1C2=O
[1]
  half-life: 1.6 h
[2]
  Activity: Active
[3]
  Activity: Dose-dependent effect
[3]; Mus musculus, BALB/c, po
  ED50: 0.17 mg/kg
[3]; Mus musculus, BALB/c, po, read-out: MED
  minimal effective dose: 1 mg/kg
[4]
  Activity: Active
[5]
  Ki: 4.1 nM
[6]
  Activity: Active
[7]
  Cmax: 3550 nM
[8]
  Cmax: 655 nM
[9]
  half-life: 0.8 h
[10]
  Cmax: 1260 nM
[11]
  Activity: Active
[12]
  Activity: Active
[13]
  Kp: 3
[14]
  Activity: Active
[15]
  bioavailability: 39%
[16]
  Cmax: 626 nM
[17]
  half-life: 3.2 h
[18]
  Activity: Active
[19]
  bioavailability: 100%
[20]
  Ki: 17 nM
[21]
  minimal effective dose: 1 mg/kg
[22]
  Activity: Active
[23]
  minimal effective dose: 1 mg/kg
[24]
  Activity: Dose-dependent effect
  ED50: 0.48 mg/kg
[24]; read-out: MED
  minimal effective dose: 1 mg/kg
[25]
  Activity: Active
[26]
  Activity: Dose-dependent effect
[27]
  bioavailability: 64%
[28]
  Activity: Active

## CCn1c(=O)c2c(nc(/C=C/c3ccc(OC)c(OC)c3)n2C)n(CC)c1=O [ISTRADEFYLLINE]
[3]
  MRC: 1 mg/kg
[3]; Mus musculus, BALB/c, po
  ED50: 0.14 mg/kg
[11]
  Activity: Active
[22]
  Activity: Active

## N[C@@H](Cc1ccc(O)c(O)c1)C(=O)O [LEVODOPA]
[29]
  inhibition: Active
[30]
  Activity: Toxic
